Here are results for three compounds from ChEMBL document CHEMBL3297702, “Improving photodynamic inactivation of bacteria in dentistry: highly effective and fast killing of oral key pathogens with novel tooth-colored type-II photosensitizers” (J Med Chem, 2014).

Data set [1] is described as follows: Stability of the compound in D2O assessed as aggregation at 1 to 20 mM by NMR analysis. To be noted: 20000 µM. Format: physicochemical. The procedure, abridged:
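¹H NMR, aromatic region, in D2O at 1, 5, 10 and 20 mM; shifts referenced to external TMS, 1 ppm = 400 Hz; spectra compared across concentrations for dimerisation.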

Data set [2] is described as follows: Stability of the compound in D2O assessed as aggregate formation by measuring shift of spectrum in aromatic region at > 0.5 ppm at 50 to 90 degC by NMR analysis. The data set is classed as physicochemical.
Data set [3] concerns Enterococcus faecalis. In words: Photodynamic inactivation of biofilm of Enterococcus faecalis ATCC 29212 monospecies assessed as reduction of log10 CFU at 100 uM preincubated for 60 mins followed by irradiation with 600 mW/cm'2 for 120 secs measured after 24 hrs by agar plating method. Format: functional.
The subject of data set [4] is Enterococcus faecalis. Put plainly: Toxicity in Enterococcus faecalis ATCC 29212 assessed as reduction of log10 CFU at 1 to 250 uM incubated for 10 secs to 15 mins under dark condition measured after 24 hrs by agar plating method. The data set is classed as organism-based. To be noted: in vivo. The procedure, abridged: (§1)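 Dark controls. Overnight BHI cultures (EF, SM, AN aerobic; AA anaerobic; 37 °C) were washed into PBS at 10^7–10^8 cells/mL. They were mixed 1:1 with photosensitizer at final 0–250 µM and incubated 10 s, 7.5 min or 15 min, then kept in the dark for 20, 40 or 120 s. Tenfold dilutions were plated: EF on Mueller-Hinton agar, aerobic 24 h; SM on BHI agar, aerobic 48 h; AN on blood agar, aerobic 48 h; AA on BHI agar, anaerobic 48 h; all at 37 °C. CFU were compared with untreated controls; medians of three independent experiments in triplicate.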

Data set [5] has as its system Streptococcus mutans. Put plainly: Toxicity in Streptococcus mutans ATCC 25175 assessed as reduction of log10 CFU at 1 to 250 uM incubated for 10 secs to 15 mins under dark condition measured after 48 hrs by agar plating method. The procedure, abridged:
as §1

In data set [6] the test system is Actinomyces naeslundii. In words: Toxicity in Actinomyces naeslundii T14V assessed as reduction of log10 CFU at 1 to 250 uM incubated for 10 secs to 15 mins under dark condition measured after 48 hrs by agar plating method. The data set is classed as organism-based. To be noted: in vivo. The procedure, abridged: as §1
The subject of data set [7] is Aggregatibacter actinomycetemcomitans. Put plainly: Toxicity in Aggregatibacter actinomycetemcomitans ATCC 43718 assessed as reduction of log10 CFU under dark condition at 1 to 250 uM incubated for 10 secs to 15 mins under dark condition measured after 48 hrs by agar plating method. On the set-up: species or system Y4. The procedure, abridged:
as §1

Data set [8] relates to Streptococcus mutans. Put plainly: Photodynamic inactivation of Streptococcus mutans ATCC 25175 assessed as reduction of log10 CFU at 5 uM incubated prior to irradiation with 25 j/cm'2 for 20 secs measured after 48 hrs by agar plating method (reference value: <1 no unit). Format: functional.
In data set [9] the test system is Streptococcus mutans. Put plainly: Photodynamic inactivation of Streptococcus mutans ATCC 25175 assessed as reduction of log10 CFU at 100 uM incubated prior to irradiation with 150 j/cm'2 for 120 secs measured after 48 hrs by agar plating method (reference value: <1 no unit). Format: functional.
The test system of data set [10] is Actinomyces naeslundii. Put plainly: Photodynamic inactivation of Actinomyces naeslundii T14V assessed as reduction of log10 CFU at 1 uM incubated prior to irradiation with 150 j/cm'2 for 120 secs measured after 48 hrs by agar plating method (reference value: <1 no unit). The data set is classed as functional. The procedure, abridged: (§2)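 A. naeslundii T14V grown overnight at 37 °C, shaken, aerobically in BHI broth. Harvested at stationary phase, resuspended in PBS to 10^7–10^8 bacteria/mL (OD600). Mixed 1:1 with PS (final 0–250 µM) or water, 10 s incubation, then blue photopolymerizer light (1260 ± 50 mW/cm2) or dark. Tenfold dilutions plated on blood agar, aerobic 37 °C 48 h, CFU counted; medians of three independent experiments in triplicate.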

For data set [11], the system named is Enterococcus faecalis. In words: Photodynamic inactivation of biofilm of Enterococcus faecalis ATCC 29212 polyspecies assessed as reduction of log10 CFU at 100 uM preincubated for 60 mins followed by irradiation with 600 mW/cm'2 for 120 secs measured after 24 hrs by agar plating method. Format: functional.
For data set [12], the system named is Actinomyces naeslundii. In words: Photodynamic inactivation of biofilm of Actinomyces naeslundii T14V monospecies assessed as reduction of log10 CFU at 100 uM preincubated for 60 mins followed by irradiation with 600 mW/cm'2 for 120 secs measured after 28 hrs by agar plating method. Format: functional.
Data set [13] deals with Actinomyces naeslundii. Put plainly: Photodynamic inactivation of biofilm of Actinomyces naeslundii T14V polyspecies assessed as reduction of log10 CFU at 100 uM preincubated for 60 mins followed by irradiation with 600 mW/cm'2 for 120 secs measured after 28 hrs by agar plating method. The data set is classed as functional.
In data set [14] the test system is Streptococcus mutans. Put plainly: Toxicity in Streptococcus mutans ATCC 25175 assessed as reduction of log10 CFU at 1 to 250 uM incubated for 10 secs under dark condition measured after 48 hrs by agar plating method. The procedure, abridged: as §1
The subject of data set [15] is Actinomyces naeslundii. Put plainly: Toxicity in Actinomyces naeslundii T14V assessed as reduction of log10 CFU at 1 to 250 uM incubated for 10 secs under dark condition measured after 48 hrs by agar plating method. Format: organism-based. Conditions: in vivo. The procedure, abridged: as §1
The test system of data set [16] is Aggregatibacter actinomycetemcomitans. In words: Toxicity in Aggregatibacter actinomycetemcomitans ATCC 43718 assessed as reduction of log10 CFU under dark condition at 1 to 250 uM incubated for 10 secs under dark condition measured after 48 hrs by agar plating method. On the set-up: species or system Y4. The procedure, abridged:
as §1

The subject of data set [17] is Actinomyces naeslundii. Put plainly: Photodynamic inactivation of Actinomyces naeslundii T14V assessed as reduction of log10 CFU at 10 uM incubated prior to irradiation with 150 j/cm'2 for 120 secs measured after 48 hrs by agar plating method (reference value: <1 no unit). Format: functional. The procedure, abridged:
as §2

For the compound `C[N+](C)(C)CC1=Cc2cccc3cccc(c23)C1=O.[Cl-]`, in [1], the Stability result was “Unstable”. The Activity in [2] came out at 70 mM.
Consider `O=C1C(C[n+]2ccccc2)=Cc2cccc3cccc1c23.[Cl-]`, for which the log10cfu is over 5 in [3]; under 3 in data set [8]; over 6 in data set [9]; under 5 in [10]; over 5 in data set [11]; over 5 in data set [12]. For the same compound, in data set [13], the log10cfu is given as over 5. The Activity result in data set [4], in data set [5], in data set [6] and in data set [7] was “Non-toxic” throughout.
With `C[N+](C)(CCO)CC1=Cc2cccc3cccc(c23)C1=O.[Cl-]`, the Activity result in data set [14], in data set [15] and in data set [16] was “Non-toxic” throughout. Besides, the log10cfu in [8] was under 1; in [9] it was over 6; in data set [10], under 1; in data set [17] it was under 5.
